Measured values published in BindingDB's records for doi:10.1021/jm970328b (University of Minnesota, 1997).
Where a SMILES comes first, the peptide text is derived from it.

What was measured:
[1] = target: T1, D(2) dopamine receptor (Bos taurus, UniProt P20288); assay: Inhibitory constant of compound in absence of Gpp(NH)p calculated for the low affinity components of the [3H]spiroperidol binding to Dopamine receptor D2
How it was run: (§1)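 Bovine striatal membranes (150-200 µg protein) were incubated with 0.2 nM [3H]spiroperidol and varying N-propylnorapomorphine, with or without 100 µM Gpp(NH)p and 100 nM peptidomimetic, plus 50 nM ketanserin, for 1 h at 22 °C, then GF/B filtered. Nonspecific binding was set with 1.0 µM (+)-butaclamol. A two-site fit gave high/low-affinity fractions; Ki values came via Cheng-Prusoff. Mean ± SEM of 3-4 experiments.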

[2] = target: T1, D(2) dopamine receptor; assay: Inhibitory constant of compound in presence of Gpp(NH)p calculated for the low affinity components of the [3H]spiroperidol binding to Dopamine receptor D2; how it was run: as §1
[3] = target: T1, D(2) dopamine receptor; assay: Inhibitory constant of compound in presence of Gpp(NH)p (Pre treated with 1 nM) calculated for the high affinity components of the [3H]spiroperidol binding to Dopamine receptor D2
[4] = target: T1, D(2) dopamine receptor; assay: Inhibitory constant of compound in absence of Gpp(NH)p (Pre treated with 1 nM) calculated for the high affinity components of the [3H]spiroperidol binding to Dopamine receptor D2
[5] = target: T1, D(2) dopamine receptor; assay: Inhibitory constant of compound in presence of Gpp(NH)p calculated for the high affinity components of the [3H]spiroperidol binding to Dopamine receptor D2; how it was run: as §1
[6] = target: T1, D(2) dopamine receptor; assay: Inhibitory constant of compound in absence of Gpp(NH)p calculated for the high affinity components of the [3H]spiroperidol binding to Dopamine receptor D2; how it was run: as §1
[7] = target: T1, D(2) dopamine receptor; assay: Inhibitory constant of compound in presence of Gpp(NH)p (Pre treated with 100 nM) calculated for the high affinity components of the [3H]spiroperidol binding to Dopamine receptor D2; how it was run: as §1
[8] = target: T1, D(2) dopamine receptor; assay: Inhibitory constant of compound in absence of Gpp(NH)p (Pretreated with 100 nM) calculated for the high affinity components of the [3H]spiroperidol binding to Dopamine receptor D2; how it was run: as §1
[9] = target: T1, D(2) dopamine receptor; assay: Inhibitory constant of compound in presence of Gpp(NH)p (Pre treated with 100 nM) calculated for the low affinity components of the [3H]spiroperidol binding to Dopamine receptor D2; how it was run: as §1
[10] = target: T1, D(2) dopamine receptor; assay: Inhibitory constant of compound in absence of Gpp(NH)p (Pre treated with 100 nM) calculated for the high affinity components of the [3H]spiroperidol binding to Dopamine receptor D2; how it was run: as §1
[11] = target: T1, D(2) dopamine receptor; assay: Inhibitory constant of compound in presence of Gpp(NH)p (Pre treated with 1 uM) calculated for the high affinity components of the [3H]spiroperidol binding to Dopamine receptor D2
[12] = target: T1, D(2) dopamine receptor; assay: Inhibitory constant of compound in absence of Gpp(NH)p (Pre treated with 1 uM) calculated for the high affinity components of the [3H]spiroperidol binding to Dopamine receptor D2
[13] = target: T1, D(2) dopamine receptor; assay: Percentage of receptor in the high affinity form for the compound to Dopamine receptor D2 in absence of Gpp(NH)p (pre treated with 1 uM)

T1 sequence (P20288 whole entry): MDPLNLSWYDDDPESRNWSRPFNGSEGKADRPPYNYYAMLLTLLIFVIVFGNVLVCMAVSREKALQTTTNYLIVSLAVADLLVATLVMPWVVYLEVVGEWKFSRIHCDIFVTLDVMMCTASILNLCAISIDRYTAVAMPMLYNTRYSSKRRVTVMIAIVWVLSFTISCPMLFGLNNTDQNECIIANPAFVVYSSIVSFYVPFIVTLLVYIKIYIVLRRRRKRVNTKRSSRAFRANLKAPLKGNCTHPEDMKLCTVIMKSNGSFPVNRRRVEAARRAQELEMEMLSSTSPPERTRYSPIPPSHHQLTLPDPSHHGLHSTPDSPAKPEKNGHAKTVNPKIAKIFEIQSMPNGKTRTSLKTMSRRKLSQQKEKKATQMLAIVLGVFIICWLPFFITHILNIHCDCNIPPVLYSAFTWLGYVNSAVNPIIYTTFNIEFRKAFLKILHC

Row | Ki [1] [pM] | Ki [2] [pM] | Ki [3] [pM] | Ki [4] [pM] | Ki [5] [pM] | Ki [6] [pM] | Ki [7] [pM] | Ki [8] [pM] | Ki [9] [pM] | Ki [10] [pM] | Ki [11] [pM] | Ki [12] [pM] | percent high-affinity form [13] [nM] | SMILES
1 | 69000 | 50000 | 50 | 20 | 190 | 80 |  |  |  |  |  |  |  | NC(=O)CN1CCC(N2CC(=O)N3CCC[C@H]3C2=O)C1=O (stereo partly drawn) [2-[3-((2R,8aS)-1,4-Dioxo-hexahydro-pyrrolo[1,2-a]pyrazin-2-yl)-2-oxo-pyrrolidin-1-yl]-acetamide]
2 | 120000 | 172000 |  |  | 120 | 80 | 80 | 68 | 104000 |  |  |  |  | CC(C)C[C@@H](C(=O)NCC(N)=O)N1CC(=O)N2CCC[C@H]2C1=O [(S)-2-((S)-1,4-Dioxo-hexahydro-pyrrolo[1,2-a]pyrazin-2-yl)-4-methyl-pentanoic acid carbamoylmethyl-amide]
3 | 171000 | 183000 |  |  | 140 | 98 | 67 |  | 106000 | 66 |  |  |  | NC(=O)[C@H]1CS[C@@H]2CC(N3CC(=O)N4CCC[C@H]4C3=O)C(=O)N12 (stereo partly drawn) [(3S,7aR)-6-((2R,8aS)-1,4-Dioxo-hexahydro-pyrrolo[1,2-a]pyrazin-2-yl)-5-oxo-hexahydro-pyrrolo[2,1-b]thiazole-3-carboxylic acid amide]
4 | 73000 | 60000 |  |  | 130 | 90 |  |  |  |  | 60 | 40 | 61 | CC(C)C[C@H](NC(=O)[C@@H]1CCCN1)C(=O)NCC(N)=O [L-pro-L-leu-gly-NH2] (H-Pro-Leu-Gly-NH2)
